Results taken from ChEMBL document CHEMBL3745617 (J Med Chem, 2015).
pIC50: −log10 of the molar value. The source made the active and inactive calls. The rule behind the calls is not given here.

How the values were obtained:
[1] = biological target: Epidermal growth factor receptor (Homo sapiens) (UniProt P00533); test: Inhibition of EGFR (unknown origin) expressed in BaF3 cells assessed as inhibition of cell proliferation after 72 hrs by CelltiterGlo assay; format: cell-based
[2] = biological target: Tyrosine-protein kinase JAK2 (Homo sapiens) (UniProt O60674); test: Inhibition of JAK2 (unknown origin) expressed in BaF3 cells assessed as inhibition of cell proliferation after 72 hrs by CelltiterGlo assay; format: cell-based
Chain of Tyrosine-protein kinase JAK2 (Homo sapiens) (O60674 whole entry): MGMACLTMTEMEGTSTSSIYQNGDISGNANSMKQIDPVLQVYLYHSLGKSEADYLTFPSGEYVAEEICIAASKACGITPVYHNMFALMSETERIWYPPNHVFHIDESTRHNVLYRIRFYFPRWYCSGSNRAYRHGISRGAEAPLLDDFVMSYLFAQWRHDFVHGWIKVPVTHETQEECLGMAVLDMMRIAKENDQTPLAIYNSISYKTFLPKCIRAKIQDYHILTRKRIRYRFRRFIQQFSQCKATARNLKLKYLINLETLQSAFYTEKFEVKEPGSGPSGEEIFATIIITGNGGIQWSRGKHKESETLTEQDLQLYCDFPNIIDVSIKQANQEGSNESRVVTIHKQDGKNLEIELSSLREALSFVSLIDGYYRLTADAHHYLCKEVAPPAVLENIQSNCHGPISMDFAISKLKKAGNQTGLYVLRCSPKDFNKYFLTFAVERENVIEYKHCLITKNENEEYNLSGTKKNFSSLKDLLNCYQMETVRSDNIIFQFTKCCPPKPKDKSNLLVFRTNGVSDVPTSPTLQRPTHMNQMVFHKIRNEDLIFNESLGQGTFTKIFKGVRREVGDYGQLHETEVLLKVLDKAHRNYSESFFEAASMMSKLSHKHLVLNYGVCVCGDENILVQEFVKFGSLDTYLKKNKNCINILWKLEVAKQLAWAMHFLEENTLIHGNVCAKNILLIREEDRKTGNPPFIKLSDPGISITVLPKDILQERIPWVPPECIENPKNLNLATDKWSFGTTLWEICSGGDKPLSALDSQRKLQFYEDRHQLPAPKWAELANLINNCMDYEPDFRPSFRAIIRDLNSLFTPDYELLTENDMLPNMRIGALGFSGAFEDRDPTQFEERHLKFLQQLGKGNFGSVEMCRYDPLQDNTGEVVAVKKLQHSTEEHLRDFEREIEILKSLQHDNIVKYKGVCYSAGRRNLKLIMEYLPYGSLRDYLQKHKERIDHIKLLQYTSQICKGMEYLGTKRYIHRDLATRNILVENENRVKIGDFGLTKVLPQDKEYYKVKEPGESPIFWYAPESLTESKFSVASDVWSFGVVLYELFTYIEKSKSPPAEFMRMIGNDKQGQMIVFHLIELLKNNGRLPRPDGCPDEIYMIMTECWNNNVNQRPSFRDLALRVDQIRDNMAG

[3] = biological target: Tyrosine-protein kinase JAK3 (Homo sapiens) (UniProt P52333); test: Inhibition of JAK3 (unknown origin) expressed in BaF3 cells assessed as inhibition of cell proliferation after 72 hrs by CelltiterGlo assay; format: cell-based
Chain of Tyrosine-protein kinase JAK3 (Homo sapiens) (P52333 whole entry): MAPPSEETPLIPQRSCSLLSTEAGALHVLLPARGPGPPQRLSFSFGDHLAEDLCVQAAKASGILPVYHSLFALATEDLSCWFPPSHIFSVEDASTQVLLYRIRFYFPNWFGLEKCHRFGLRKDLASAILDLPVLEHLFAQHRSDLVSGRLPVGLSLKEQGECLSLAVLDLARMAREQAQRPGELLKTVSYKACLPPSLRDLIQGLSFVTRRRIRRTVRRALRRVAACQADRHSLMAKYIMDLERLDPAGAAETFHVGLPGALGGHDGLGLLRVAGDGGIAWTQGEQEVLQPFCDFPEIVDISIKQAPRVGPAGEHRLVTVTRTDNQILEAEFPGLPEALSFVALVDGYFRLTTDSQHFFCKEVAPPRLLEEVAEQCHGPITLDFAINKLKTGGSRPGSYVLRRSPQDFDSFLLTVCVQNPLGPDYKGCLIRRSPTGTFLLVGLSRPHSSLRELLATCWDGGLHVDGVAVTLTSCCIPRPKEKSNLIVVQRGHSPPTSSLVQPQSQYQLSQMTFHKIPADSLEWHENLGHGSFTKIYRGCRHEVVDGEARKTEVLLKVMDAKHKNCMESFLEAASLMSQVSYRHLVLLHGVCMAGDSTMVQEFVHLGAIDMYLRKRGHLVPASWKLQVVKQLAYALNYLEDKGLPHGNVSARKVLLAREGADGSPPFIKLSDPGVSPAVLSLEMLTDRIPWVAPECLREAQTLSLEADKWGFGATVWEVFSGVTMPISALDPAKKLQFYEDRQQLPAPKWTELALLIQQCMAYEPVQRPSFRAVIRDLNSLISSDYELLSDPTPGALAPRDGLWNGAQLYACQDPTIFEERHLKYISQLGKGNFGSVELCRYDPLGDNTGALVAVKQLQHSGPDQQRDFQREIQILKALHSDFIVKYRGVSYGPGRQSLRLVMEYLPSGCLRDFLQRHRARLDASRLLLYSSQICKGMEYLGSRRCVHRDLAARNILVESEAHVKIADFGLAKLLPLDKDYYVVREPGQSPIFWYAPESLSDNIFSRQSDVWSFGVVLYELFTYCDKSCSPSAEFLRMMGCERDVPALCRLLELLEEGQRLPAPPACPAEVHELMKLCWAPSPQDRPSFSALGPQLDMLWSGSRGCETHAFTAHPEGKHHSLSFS

[4] = biological target: Cytoplasmic tyrosine-protein kinase BMX (Homo sapiens) (UniProt P51813); test: Inhibition of BMX (unknown origin) expressed in BaF3 cells assessed as inhibition of cell proliferation after 72 hrs by CelltiterGlo assay; format: cell-based
Chain of Cytoplasmic tyrosine-protein kinase BMX (Homo sapiens) (P51813 whole entry): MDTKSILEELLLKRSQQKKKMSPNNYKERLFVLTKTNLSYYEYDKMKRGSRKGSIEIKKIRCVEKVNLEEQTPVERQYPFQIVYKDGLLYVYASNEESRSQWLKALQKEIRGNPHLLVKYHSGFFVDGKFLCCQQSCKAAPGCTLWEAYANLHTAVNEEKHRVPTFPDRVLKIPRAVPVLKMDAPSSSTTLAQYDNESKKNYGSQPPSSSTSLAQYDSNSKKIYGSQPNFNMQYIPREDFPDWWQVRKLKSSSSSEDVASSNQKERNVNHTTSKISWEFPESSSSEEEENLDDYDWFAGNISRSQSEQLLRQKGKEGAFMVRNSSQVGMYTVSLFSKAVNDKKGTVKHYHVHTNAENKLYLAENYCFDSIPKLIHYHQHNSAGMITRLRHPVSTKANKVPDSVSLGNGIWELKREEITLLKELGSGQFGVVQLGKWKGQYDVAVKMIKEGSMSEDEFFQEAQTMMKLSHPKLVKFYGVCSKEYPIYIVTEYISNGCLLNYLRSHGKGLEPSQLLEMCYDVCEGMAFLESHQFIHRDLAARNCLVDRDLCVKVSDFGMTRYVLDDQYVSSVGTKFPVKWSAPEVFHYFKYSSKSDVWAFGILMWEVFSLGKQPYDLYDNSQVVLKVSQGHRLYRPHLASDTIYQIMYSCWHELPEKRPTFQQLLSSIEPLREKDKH

[5] = biological target: Platelet-derived growth factor receptor beta (Homo sapiens) (UniProt P09619); test: Inhibition of PDGFRB (unknown origin) expressed in BaF3 cells assessed as inhibition of cell proliferation after 72 hrs by CelltiterGlo assay; format: cell-based
Chain of Platelet-derived growth factor receptor beta (Homo sapiens) (P09619 whole entry): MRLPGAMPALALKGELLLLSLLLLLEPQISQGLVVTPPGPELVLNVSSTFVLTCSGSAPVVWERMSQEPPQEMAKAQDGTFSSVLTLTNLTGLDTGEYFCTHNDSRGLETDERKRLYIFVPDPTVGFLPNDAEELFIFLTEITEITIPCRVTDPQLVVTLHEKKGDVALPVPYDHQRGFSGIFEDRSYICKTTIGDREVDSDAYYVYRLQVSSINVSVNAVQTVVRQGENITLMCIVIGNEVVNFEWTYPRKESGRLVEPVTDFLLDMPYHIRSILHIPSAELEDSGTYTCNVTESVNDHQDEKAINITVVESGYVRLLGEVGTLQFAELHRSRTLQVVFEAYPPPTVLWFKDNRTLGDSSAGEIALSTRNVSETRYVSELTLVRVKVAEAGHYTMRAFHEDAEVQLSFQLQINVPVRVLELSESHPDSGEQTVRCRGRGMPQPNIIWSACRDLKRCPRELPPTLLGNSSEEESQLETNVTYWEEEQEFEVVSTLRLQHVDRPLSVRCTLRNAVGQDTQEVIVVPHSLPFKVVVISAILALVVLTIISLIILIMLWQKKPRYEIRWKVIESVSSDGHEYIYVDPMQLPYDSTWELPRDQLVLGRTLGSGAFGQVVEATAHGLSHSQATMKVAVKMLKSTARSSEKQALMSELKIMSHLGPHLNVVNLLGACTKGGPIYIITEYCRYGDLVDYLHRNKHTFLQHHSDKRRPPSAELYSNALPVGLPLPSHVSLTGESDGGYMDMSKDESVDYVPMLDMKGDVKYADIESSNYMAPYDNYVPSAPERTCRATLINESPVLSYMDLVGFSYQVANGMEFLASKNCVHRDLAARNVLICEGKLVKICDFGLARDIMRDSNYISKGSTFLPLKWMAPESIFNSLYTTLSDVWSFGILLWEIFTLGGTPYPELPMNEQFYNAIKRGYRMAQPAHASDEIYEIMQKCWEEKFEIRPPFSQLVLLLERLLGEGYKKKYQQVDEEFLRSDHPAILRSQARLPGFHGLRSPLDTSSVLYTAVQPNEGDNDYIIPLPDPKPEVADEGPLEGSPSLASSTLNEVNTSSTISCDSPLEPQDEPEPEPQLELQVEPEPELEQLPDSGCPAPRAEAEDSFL

[6] = Antiproliferative activity against human MOLM14 cells after 72 hrs by CelltiterGlo assay; format: functional; settings: MOLM-14, 72 h
[7] = Antiproliferative activity against human U937 cells after 72 hrs by CelltiterGlo assay; format: functional; settings: U-937, 72 h
[8] = Antiproliferative activity against human SU-DHL-2 cells after 72 hrs by CelltiterGlo assay; format: functional; settings: SU-DHL-2, 72 h
[9] = Antiproliferative activity against human U2932 cells after 72 hrs by CelltiterGlo assay; format: functional; settings: U2932, 72 h
[10] = Antiproliferative activity against human NAMALWA cells after 72 hrs by CelltiterGlo assay; format: functional; settings: NAMALVA
[11] = Antiproliferative activity against human NB4 cells after 72 hrs by CelltiterGlo assay; format: functional; settings: NB-4, 72 h
[12] = Cmax in Sprague-Dawley rat at 1 mg/kg, iv; format: ADME, organism-based; set-up: dose 1 mg/kg, route intravenous; settings: in vivo
[13] = Half life in Sprague-Dawley rat at 10 mg/kg, po; format: ADME, organism-based; settings: in vivo
[14] = Tmax in Sprague-Dawley rat at 10 mg/kg, po; format: ADME, organism-based; settings: in vivo
[15] = Cmax in Sprague-Dawley rat at 10 mg/kg, po; format: ADME, organism-based; set-up: dose 10 mg/kg, route oral; settings: in vivo
[16] = AUC(0 to t) in Sprague-Dawley rat at 10 mg/kg, po; format: ADME, organism-based; settings: in vivo
[17] = Mean residence time (0 to infinity) in Sprague-Dawley rat at 10 mg/kg, po; format: ADME, organism-based; settings: in vivo
[18] = Oral bioavailability in Sprague-Dawley rat at 10 mg/kg; format: ADME, organism-based; settings: in vivo
[19] = system: MV4-11; test: Antitumor activity against human MV4-11 cells xenografted in nu/nu mouse assessed as tumor weight at 25 mg/kg/day administered via oral gavage measured after 22 days of treatment (reference value: 2.5 g); format: functional
[20] = system: MV4-11; test: Antitumor activity against human MV4-11 cells xenografted in nu/nu mouse assessed as tumor weight at 50 mg/kg/day administered via oral gavage measured after 22 days of treatment (reference value: 2.5 g); format: functional
[21] = Antiproliferative activity against human MOLM13 cells after 72 hrs by CelltiterGlo assay; format: functional; settings: MOLM-13, 72 h
[22] = system: Receptor-type tyrosine-protein kinase FLT3 (Homo sapiens), P36888 [UNDEFINED MUTATION]; test: Inhibition of FLT3 ITD mutant (unknown origin) expressed in BaF3 cells assessed as inhibition of cell proliferation after 72 hrs by CelltiterGlo assay; format: cell-based
[23] = Cytotoxicity against mouse BAF3 cells assessed as cell proliferation after 72 hrs by CelltiterGlo assay; format: cell-based
[24] = biological target: Platelet-derived growth factor receptor beta (Homo sapiens) (UniProt P09619); test: Inhibition of PDGFRB (unknown origin) assessed as remaining activity at 1 uM relative to control
[25] = biological target: Tyrosine-protein kinase Srms (Homo sapiens) (UniProt Q9H3Y6); test: Inhibition of SRMS (unknown origin) assessed as remaining activity at 1 uM relative to control
In short: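 KinomeScan competition binding panel of 468 kinases, with the compound tested at 1 µM. Each kinase's result is reported as percent activity remaining relative to a DMSO control.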

[26] = biological target: Tyrosine-protein kinase BTK (Homo sapiens, UniProt Q06187); test: Inhibition of BTK (unknown origin) by ADP-Glo assay
Chain of Tyrosine-protein kinase BTK (Q06187 whole entry): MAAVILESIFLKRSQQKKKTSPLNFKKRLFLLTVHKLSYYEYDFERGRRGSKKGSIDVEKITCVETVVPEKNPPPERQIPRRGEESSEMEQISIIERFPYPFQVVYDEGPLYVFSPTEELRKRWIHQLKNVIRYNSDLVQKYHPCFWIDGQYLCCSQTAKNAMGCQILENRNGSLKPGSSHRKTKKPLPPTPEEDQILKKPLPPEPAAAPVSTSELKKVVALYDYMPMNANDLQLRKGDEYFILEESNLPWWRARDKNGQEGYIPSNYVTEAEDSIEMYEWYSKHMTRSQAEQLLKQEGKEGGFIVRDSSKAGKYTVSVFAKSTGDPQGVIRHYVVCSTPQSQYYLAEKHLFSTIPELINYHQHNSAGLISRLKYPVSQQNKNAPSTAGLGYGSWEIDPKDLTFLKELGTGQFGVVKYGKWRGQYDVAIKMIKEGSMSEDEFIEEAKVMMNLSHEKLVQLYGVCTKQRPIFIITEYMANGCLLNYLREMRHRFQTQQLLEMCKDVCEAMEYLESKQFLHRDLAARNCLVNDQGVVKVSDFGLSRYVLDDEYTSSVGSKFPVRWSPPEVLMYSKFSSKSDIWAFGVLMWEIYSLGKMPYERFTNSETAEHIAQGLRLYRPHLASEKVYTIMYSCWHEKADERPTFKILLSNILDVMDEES

[27] = system: MV4-11; test: Cell cycle arrest in human MV4-11 cells assessed as accumulation at G0/G1 phase at 0.03 to 1 uM after 24 hrs by flow cytometry; format: functional, cell-based
[28] = Cell cycle arrest in human MOLM13 cells assessed as accumulation at G0/G1 phase at 0.03 to 1 uM after 12 hrs by flow cytometry; format: functional, cell-based; settings: MOLM-13
[29] = system: MV4-11; test: Induction of apoptosis in human MV4-11 cells assessed as cleaved PARP level at 0.03 to 1 uM after 48 hrs by immunoblot analysis; format: functional, cell-based
[30] = system: MV4-11; test: Induction of apoptosis in human MV4-11 cells assessed as cleaved caspase-3 level at 0.03 to 1 uM after 48 hrs by immunoblot analysis; format: functional, cell-based
[31] = system: MOLM-14; test: Induction of apoptosis in human MOLM14 cells assessed as cleaved caspase-3 level at 0.03 to 1 uM after 24 hrs by immunoblot analysis; format: functional, cell-based
[32] = system: MOLM-13; test: Induction of apoptosis in human MOLM13 cells assessed as cleaved PARP level at 0.03 to 1 uM after 12 hrs by immunoblot analysis; format: functional, cell-based
[33] = system: MOLM-13; test: Induction of apoptosis in human MOLM13 cells assessed as cleaved caspase-3 level at 0.03 to 1 uM after 12 hrs by immunoblot analysis; format: functional, cell-based
[34] = Half life in Sprague-Dawley rat at 1 mg/kg, iv; format: ADME, organism-based; settings: in vivo
[35] = system: Receptor-type tyrosine-protein kinase FLT3 (Homo sapiens), P36888 [UNDEFINED MUTATION]; settings: BaF3
[36] = system: Receptor-type tyrosine-protein kinase FLT3 (Homo sapiens), P36888 [D835V]; settings: BaF3
[37] = biological target: Receptor-type tyrosine-protein kinase FLT3 (Homo sapiens) (UniProt P36888); settings: MOLM-13, 0.03 to 3 uM
[38] = biological target: Receptor-type tyrosine-protein kinase FLT3 (Homo sapiens) (UniProt P36888); settings: MV4-11, 0.03 to 3 uM
[39] = biological target: Receptor-type tyrosine-protein kinase FLT3 (Homo sapiens) (UniProt P36888); settings: MV4-11, 0.03 to 3 uM; remark: listed apart in the source
[40] = biological target: Receptor-type tyrosine-protein kinase FLT3 (Homo sapiens) (UniProt P36888); settings: MOLM-14, 0.03 to 3 uM
[41] = biological target: Receptor-type tyrosine-protein kinase FLT3 (Homo sapiens) (UniProt P36888); settings: MOLM-13, 0.03 to 3 uM; remark: listed apart in the source
[42] = biological target: Receptor-type tyrosine-protein kinase FLT3 (Homo sapiens) (UniProt P36888); settings: MOLM-13, 0.03 to 3 uM; remark: listed apart in the source

CN(C)CC(=O)N1CCC[C@@H](n2nc(-c3ccc(Oc4ccccc4)cc3)c3c(N)ncnc32)C1
GI50 [1]: 1800 nM | GI50 [2]: 300 nM | GI50 [3]: 2500 nM | GI50 [4]: 280 nM | GI50 [5]: 680 nM | GI50 [6]: 42 nM | GI50 [7]: 9700 nM | GI50 [8]: 5500 nM | GI50 [9]: 1600 nM | GI50 [10]: 6400 nM | GI50 [11]: 3800 nM | Cmax [12]: 1500 ng/mL | half-life [13]: 1.24 h | Tmax [14]: 1.67 h | Cmax [15]: 458 ng/mL | AUC(0-t) [16]: 1830 ng·h/mL | MRT inf [17]: 2.75 h | bioavailability [18]: 30.4% | Activity [19]: 0.94 g | Activity [20]: 0.3 g | GI50 [21]: 21 nM | GI50 [22]: 11 nM | GI50 at 72 h [23]: 4900 nM | Activity [24]: 0.35% | Activity [25]: 0% | pIC50 [26]: 6.38 | Activity [27]: Active | Activity [28]: Active | Activity [29]: Active | Activity [30]: Active | Activity [31]: Active | Activity [32]: Active | Activity [33]: Active | half-life [34]: 1.38 h | GI50 [35]: 220 nM | GI50 [36]: 3 nM | inhibition [37]: Active | inhibition [38]: Active | inhibition [39]: Active | inhibition [40]: Active | inhibition [41]: Active | inhibition [42]: Active
